Legend:
[1] = biological target: T1, Bromodomain-containing protein 4 (Homo sapiens, UniProt O60885); experiment: Displacement of biotinylated acetylated peptide from recombinant human partial length BRD4 long isoform bromodomain 1/2 (N44 to E460 residues) expressed in Escherichia coli BL21 measured after 1 hr by Bromoscan method
MV4-11 = experiment: Cytotoxicity against human MV411 cells after 72 hrs by CellTiter-Glo assay; assay type: functional, cell-based; conditions: MV4-11, 72 h
Mus musculus [2] = experiment: Oral bioavailability in CD-1 mouse at 10 mg/kg; assay type: ADME, organism-based; conditions: in vivo
Outline: (§1)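 CD-1 mice (n = 3) received a single oral dose of 10 mg/kg. Plasma drug levels were followed over time to derive AUC0–∞, t1/2 and oral bioavailability (F%), the last relative to the iv arm.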

Mus musculus [3] = experiment: Cmax in CD-1 mouse at 2 mg/kg, iv measured after 5 mins; assay type: ADME, organism-based; set-up: dose 2 mg/kg, route intravenous; conditions: in vivo
[4] = Volume of distribution at steady state in CD-1 mouse at 2 mg/kg, iv measured; assay type: ADME, organism-based; conditions: in vivo, read-out: Vdss
[5] = AUC (0 to infinity) in CD-1 mouse at 2 mg/kg, iv; assay type: ADME, organism-based; set-up: dose 2 mg/kg, time infinity, route intravenous; conditions: in vivo
[6] = Plasma clearance in CD-1 mouse at 2 mg/kg, iv; assay type: ADME, organism-based
[7] = (§2) AUC (0 to infinity) in CD-1 mouse at 10 mg/kg, po; assay type: ADME, organism-based; set-up: dose 10 mg/kg, time infinity, route oral; conditions: CD-1, mouse, in vivo; outline: as §1
[8] = Half life in CD-1 mouse at 2 mg/kg, iv; assay type: ADME, organism-based; conditions: in vivo
[9] = Half life in CD-1 mouse at 10 mg/kg, po; assay type: ADME, organism-based; conditions: in vivo; outline: as §1
Mus musculus [10] = experiment: Cmax in CD-1 mouse at 10 mg/kg, po measured after 5 mins; assay type: ADME, organism-based; set-up: dose 10 mg/kg, route oral; conditions: in vivo
[11] = biological target: T2, Bromodomain-containing protein 3 (Homo sapiens, UniProt Q15059); experiment: Displacement of biotinylated acetylated peptide from recombinant human partial length BRD3 bromodomain 2 (G306 to P416 residues) expressed in Escherichia coli BL21 measured after 1 hr by Bromoscan method
[12] = biological target: T3, Bromodomain testis-specific protein (Homo sapiens, UniProt Q58F21); experiment: Displacement of biotinylated acetylated peptide from recombinant human partial length BRDT isoform b bromodomain 1 (N21 to E137 residues) expressed in Escherichia coli BL21 measured after 1 hr by Bromoscan method
[13] = biological target: T3, Bromodomain testis-specific protein; experiment: Displacement of biotinylated acetylated peptide from recombinant human partial length BRDT isoform b bromodomain 1/2 (N21 to E382 residues) expressed in Escherichia coli BL21 measured after 1 hr by Bromoscan method
[14] = biological target: T4, Bromodomain-containing protein 2 (Homo sapiens, UniProt P25440); experiment: Displacement of biotinylated acetylated peptide from recombinant human partial length BRD2 isoform 1 bromodomain 1/2 (K71 to D455 residues) expressed in Escherichia coli BL21 measured after 1 hr by Bromoscan method
Mus musculus [15] = experiment: as §2; assay type: ADME, organism-based; set-up: dose 10 mg/kg, time infinity, route oral; conditions: mouse, in vivo, BLD = below limit of detection; outline: as §1
[16] = biological target: T2, Bromodomain-containing protein 3; experiment: Displacement of biotinylated acetylated peptide from recombinant human partial length BRD3 bromodomain 1 (P24 to E144 residues) expressed in Escherichia coli BL21 measured after 1 hr by Bromoscan method
[17] = biological target: T2, Bromodomain-containing protein 3; experiment: Displacement of biotinylated acetylated peptide from recombinant human partial length BRD3 bromodomain 1/2 (P24 to P416 residues) expressed in Escherichia coli BL21 measured after 1 hr by Bromoscan method
[18] = biological target: T1, Bromodomain-containing protein 4; experiment: Displacement of biotinylated acetylated peptide from recombinant human partial length BRD4 long isoform bromodomain 2 (K333 to E460 residues) expressed in Escherichia coli BL21 measured after 1 hr by Bromoscan method
[19] = biological target: T3, Bromodomain testis-specific protein; experiment: Displacement of biotinylated acetylated peptide from recombinant human partial length BRDT isoform b bromodomain 2 (K250 to E382 residues) expressed in Escherichia coli BL21 measured after 1 hr by Bromoscan method
[20] = biological target: T4, Bromodomain-containing protein 2; experiment: Displacement of biotinylated acetylated peptide from recombinant human partial length BRD2 isoform 1 bromodomain 2 (E348 to D455 residues) expressed in Escherichia coli BL21 measured after 1 hr by Bromoscan method
[21] = biological target: T1, Bromodomain-containing protein 4; experiment: Displacement of biotinylated acetylated peptide from recombinant human partial length BRD4 long isoform bromodomain 1 (N44 to E168 residues) expressed in Escherichia coli BL21 measured after 1 hr by Bromoscan method
[22] = biological target: T4, Bromodomain-containing protein 2; experiment: Displacement of biotinylated acetylated peptide from recombinant human partial length BRD2 isoform 1 bromodomain 1 (K71 to N194 residues) expressed in Escherichia coli BL21 measured after 1 hr by Bromoscan method

T4 sequence (P25440 whole entry, the tested form may be a part, canonical isoform): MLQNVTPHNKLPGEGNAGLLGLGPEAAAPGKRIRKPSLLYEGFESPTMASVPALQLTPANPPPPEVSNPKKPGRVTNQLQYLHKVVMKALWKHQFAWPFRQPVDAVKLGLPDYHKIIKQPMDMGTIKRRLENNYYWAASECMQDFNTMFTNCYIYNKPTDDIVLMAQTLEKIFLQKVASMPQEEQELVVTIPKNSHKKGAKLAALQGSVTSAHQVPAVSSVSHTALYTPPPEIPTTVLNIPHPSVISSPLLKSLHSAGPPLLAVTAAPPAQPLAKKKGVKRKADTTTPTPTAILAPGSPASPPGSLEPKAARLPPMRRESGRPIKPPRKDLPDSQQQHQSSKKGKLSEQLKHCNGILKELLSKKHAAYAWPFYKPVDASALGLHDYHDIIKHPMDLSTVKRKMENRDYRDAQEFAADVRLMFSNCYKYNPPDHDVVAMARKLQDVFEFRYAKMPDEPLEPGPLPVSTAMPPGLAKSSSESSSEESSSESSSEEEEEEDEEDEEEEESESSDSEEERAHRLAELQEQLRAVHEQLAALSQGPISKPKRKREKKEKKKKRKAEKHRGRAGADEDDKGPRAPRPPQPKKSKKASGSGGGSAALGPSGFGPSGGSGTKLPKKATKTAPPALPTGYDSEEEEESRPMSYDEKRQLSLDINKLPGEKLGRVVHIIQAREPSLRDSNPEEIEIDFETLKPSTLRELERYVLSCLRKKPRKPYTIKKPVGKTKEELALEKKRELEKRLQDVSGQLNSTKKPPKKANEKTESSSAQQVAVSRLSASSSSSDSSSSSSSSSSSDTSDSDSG
T2 sequence (Q15059 whole entry, the tested form may be a part, canonical isoform): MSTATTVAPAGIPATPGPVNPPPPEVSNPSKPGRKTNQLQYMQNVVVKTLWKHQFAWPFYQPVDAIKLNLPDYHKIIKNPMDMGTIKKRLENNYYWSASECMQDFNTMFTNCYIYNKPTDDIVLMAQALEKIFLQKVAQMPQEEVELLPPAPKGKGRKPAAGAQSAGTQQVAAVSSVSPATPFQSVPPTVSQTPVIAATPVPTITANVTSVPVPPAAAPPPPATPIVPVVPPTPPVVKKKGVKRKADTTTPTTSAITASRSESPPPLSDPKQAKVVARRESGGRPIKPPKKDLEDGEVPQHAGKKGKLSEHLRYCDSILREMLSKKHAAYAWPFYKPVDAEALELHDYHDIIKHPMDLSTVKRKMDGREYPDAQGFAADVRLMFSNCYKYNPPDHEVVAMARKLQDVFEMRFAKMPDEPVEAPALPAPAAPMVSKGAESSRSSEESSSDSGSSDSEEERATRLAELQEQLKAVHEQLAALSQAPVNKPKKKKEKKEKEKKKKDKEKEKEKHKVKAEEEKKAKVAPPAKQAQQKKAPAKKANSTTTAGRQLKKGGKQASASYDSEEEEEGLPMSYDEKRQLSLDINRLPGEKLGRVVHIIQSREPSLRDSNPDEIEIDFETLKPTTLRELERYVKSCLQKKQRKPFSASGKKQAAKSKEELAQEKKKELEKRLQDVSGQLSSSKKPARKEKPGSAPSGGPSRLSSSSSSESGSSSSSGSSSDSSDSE

| Kd [1] [µM] | Compound | IC50 (MV4-11) [µM] | further results |
| --- | --- | --- | --- |
| 0.086 | Cc1noc(C)c1-c1ccc2nc(N3CCN(CCN(C)C)CC3)nc(NC3(c4cccc(Cl)c4)CC3)c2c1 | 1.6 | – |
| 0.097 | Cc1noc(C)c1-c1ccc2nc(N3CCN(CCCN(C)C)CC3)nc(NCc3cccc(Cl)c3)c2c1 | 2.36 | – |
| 1.1 | Cc1oncc1-c1ccc2nc(N3CCN(CCN(C)C)CC3)nc(NCc3cccc(Cl)c3)c2c1 | 8.03 | – |
| 0.27 | Cc1noc(C)c1-c1ccc2nc(N3CCN(CCN(C)C)CC3)nc(N(C)Cc3cccc(Cl)c3)c2c1 | 5.5 | – |
| 0.17 | Cc1noc(C)c1-c1ccc2nc(N3CCN(CCN(C)C)CC3)nc(NCc3cccc(F)c3)c2c1 | 1.23 | – |
| 0.14 | Cc1noc(C)c1-c1ccc2nc(N3CCN(C)CC3)nc(NCc3cccc(Cl)c3)c2c1 | 1.6 | – |
| 0.52 | Cc1noc(C)c1-c1ccc2nc(N3CCN(CCN(C)C)CC3)nc(NCc3ccc(Cl)cc3)c2c1 | 3.48 | – |
| 0.57 | Cc1noc(C)c1-c1ccc2nc(C(=O)N3CCN(CCN(C)C)CC3)nc(NCc3cccc(Cl)c3)c2c1 | 4.71 | – |
| 0.085 | Cc1noc(C)c1-c1ccc2nc(N3CCN(CCN(C)C)CC3)nc(NCc3ccccc3Cl)c2c1 | 1.25 | – |
| 0.11 | Cc1noc(C)c1-c1ccc2nc(N3CCN(CCN(C)C)CC3)nc(NCc3cc(Cl)ccn3)c2c1 | 1.6 | – |
| 0.98 | Cc1noc(C)c1-c1ccc2nc(N3CCN(CCC(C)C)CC3)nc(NCc3cccc(Cl)c3)c2c1 | 6.89 | – |
| 0.61 | Cc1noc(C)c1-c1ccc2c(NCc3cccc(Cl)c3)nc(N3CCN(CCN(C)C)CC3)nc2c1 | 1.87 | – |
| 0.071 | Cc1noc(C)c1-c1ccc2nc(N3CCN(C(=O)CO)CC3)nc(NCc3cccc(Cl)c3)c2c1 | 1.33 | – |
| 0.073 | Cc1noc(C)c1-c1ccc2nc(N3CCN(CC(=O)N(C)C)CC3)nc(NCc3cccc(Cl)c3)c2c1 | 1.73 | – |
| 0.13 | Cc1noc(C)c1-c1ccc2nc(N3CCN(CCN(C)C)CC3)nc(N[C@@H](CO)c3ccccc3)c2c1 | 2.1 | – |
| 0.15 | Cc1noc(C)c1-c1ccc2nc(N3CCCN(CCN(C)C)CC3)nc(NCc3cccc(Cl)c3)c2c1 | 2.1 | – |
| 0.27 | Cc1noc(C)c1-c1ccc2nc(N3CCN(CCN(C)C)CC3)nc(NC(C)c3cccc(Cl)c3)c2c1 (centres undefined) | 4.35 | – |
| 2.6 | Cc1noc(C)c1-c1ccc2nc(N3CCN(CCN(C)C)CC3)nc(Nc3ccc(Cl)cc3)c2c1 | 1.51 | – |
| 0.03 | Cc1noc(C)c1-c1ccc2nc(N3CCN(C(=O)CN(C)C)CC3)nc(NCc3cccc(Cl)c3)c2c1 | 1.23 | – |
| 3 | Cc1noc(C)c1-c1ccc2nc(N3CCN(CCN(C)C)CC3)nc(NCCc3ccc(Cl)cc3)c2c1 | 6.65 | – |
| 0.15 | Cc1noc(C)c1-c1ccc2nc(N3CCN(CCN(C)C)CC3)nc(NCc3cccs3)c2c1 | 1.62 | – |
| 1.5 | Cc1n[nH]c(C)c1-c1ccc2nc(N3CCN(CCN(C)C)CC3)nc(NCc3cccc(Cl)c3)c2c1 | 2.85 | – |
| 0.056 | Cc1noc(C)c1-c1ccc2nc(N3CCN(CCO)CC3)nc(NCc3cccc(Cl)c3)c2c1 | 1.67 | – |
| 0.36 | Cc1nocc1-c1ccc2nc(N3CCN(CCN(C)C)CC3)nc(NCc3cccc(Cl)c3)c2c1 | 2.97 | – |
| 0.31 | Cc1cc(-c2ccc3nc(N4CCN(CCN(C)C)CC4)nc(NCc4cccc(Cl)c4)c3c2)cnc1O | 1.13 | – |
| 0.079 | Cc1noc(C)c1-c1ccc2nc(N3CCN(CCN(C)C)CC3)nc(NCc3cncc(Cl)c3)c2c1 | 1.37 | – |
| 0.056 | Cc1noc(C)c1-c1ccc2nc(N3CCN(CCN(C)C)CC3)nc(NCc3cccc(Cl)c3)c2c1 | 0.66 | – |

More lines, now with the values behind:

| Compound | Kd [1] [µM] | IC50 (MV4-11) [µM] | further results |
| --- | --- | --- | --- |
| Cc1noc(C)c1-c1ccc2nc(-c3cnn(CC(N)=O)c3)nc(NCc3cccc(Cl)c3)c2c1 | 0.13 | 0.66 | – |
| Cc1noc(C)c1-c1ccc2nc(C(=O)Nc3cnn(C)c3)nc(NCc3cccc(Cl)c3)c2c1 | 0.29 | 3.59 | – |
| Cc1noc(C)c1-c1ccc2nc(N3CCN(CCN(C)C)CC3)nc(N3CCCC3c3ccccc3)c2c1 (centres undefined) | 0.25 | 2.54 | – |
| Cc1noc(C)c1-c1ccc2nc(Cl)nc(NCc3cccc(Cl)c3)c2c1 | – | 11.3 | – |
| Cc1noc(C)c1-c1ccc2nc(-c3cnn(CCO)c3)nc(N3CCOCC3c3ccccc3)c2c1 (centres undefined) | 0.066 | – | F (Mus musculus [2]): 51%; Cmax (Mus musculus [3]): 1.69 µg/mL; Vd [4]: 1.7 L/kg; AUC(0-inf) [5]: 1.76 µg·h/mL; clearance [6]: 1.19 L/h/kg; AUC(0-inf) [7]: 4.49 µg·h/mL; half-life [8]: 3.1 h; half-life [9]: 2.1 h |
| Cc1noc(C)c1-c1ccc2nc(N(C)CCN(C)C)nc(NCc3cccc(Cl)c3)c2c1 | 0.11 | 2.97 | – |
| Cc1noc(C)c1-c1ccc2nc(N3CCN(CCN(C)C)CC3)nc(N3CCOCC3c3ccccc3)c2c1 (centres undefined) | – | 1.83 | – |
| COCCn1cc(-c2nc(NCc3cccc(Cl)c3)c3cc(-c4c(C)noc4C)ccc3n2)cn1 | 0.092 | 1.87 | – |
| Cc1noc(C)c1-c1ccc2nc(N3CCN(CCN(C)C)CC3)nc(N3CCC3c3ccccc3)c2c1 (centres undefined) | 0.48 | 4.88 | – |
| Cc1noc(C)c1-c1ccc2nc(-c3cnn(CCN(C)C)c3)nc(NCc3cccc(Cl)c3)c2c1 | 0.056 | 1.33 | – |
| Cc1noc(C)c1-c1ccc2nc(-c3ccc(CO)nc3)nc(NCc3cccc(Cl)c3)c2c1 | – | 2.64 | – |
| Cc1noc(C)c1-c1ccc2nc(-c3cnn(CCC#N)c3)nc(NCc3cccc(Cl)c3)c2c1 | 0.12 | 0.95 | – |
| CNc1nc(NCc2cccc(Cl)c2)c2cc(-c3c(C)noc3C)ccc2n1 | – | 3.59 | – |
| Cc1noc(C)c1-c1ccc2nc(C(=O)NC3CCOCC3)nc(NCc3cccc(Cl)c3)c2c1 | 0.079 | 2.84 | – |
| Cc1noc(C)c1-c1ccc2nc(-n3cc(CCO)cn3)nc(NCc3cccc(Cl)c3)c2c1 | – | 3.08 | – |
| Cc1noc(C)c1-c1ccc2nc(C(=O)NC3CCN(C)CC3)nc(NCc3cccc(Cl)c3)c2c1 | 0.08 | 1.02 | Cmax (Mus musculus [10]): 0.009 µg/mL; AUC(0-inf) [7]: 0.054 µg·h/mL; half-life [9]: 4 h |
| CN(C)CCN1CCN(c2nc(NCc3cccc(Cl)c3)c3cc(-c4ccnc(O)c4)ccc3n2)CC1 | 9.1 | 17.3 | – |
| Cc1ccc(NC(=O)c2nc(NCc3cccc(Cl)c3)c3cc(-c4c(C)noc4C)ccc3n2)cn1 | 0.62 | 4.52 | – |
| Cc1noc(C)c1-c1ccc2[nH]c(=O)cc(NCc3cccc(Cl)c3)c2c1 | 0.055 | 1.8 | – |
| Cc1noc(C)c1-c1ccc2nc(C(=O)NCc3cnn(C)c3)nc(NCc3cccc(Cl)c3)c2c1 | 0.059 | 1.27 | – |
| Cc1noc(C)c1-c1ccc2nc(-c3cnn(CCO)c3)nc(NCc3cccc(Cl)c3)c2c1 | 0.095 | 1.67 | – |
| Cc1noc(C)c1-c1ccc2nc(N3CCN(CCN(C)C)CC3)nc(N3CCCCC3c3ccccc3)c2c1 (centres undefined) | 0.06 | 5.07 | – |
| CN(C)CCN1CCN(c2nc(NCc3cccc(Cl)c3)c3cc(-c4ccc(O)nc4)ccc3n2)CC1 | 0.55 | 6.07 | – |
| CNC(=O)Cn1cc(-c2nc(NCc3cccc(Cl)c3)c3cc(-c4c(C)noc4C)ccc3n2)cn1 | – | 1.01 | – |
| CN(C)CCN1CCN(c2nc(NCc3cccc(Cl)c3)c3cc(-c4ccc(=O)n(C)c4)ccc3n2)CC1 | 0.044 | 0.54 | Kd [11]: 0.021 µM; Kd [12]: 0.02 µM; Kd [13]: 0.067 µM; Kd [14]: 0.027 µM; AUC (Mus musculus [15]): Bld; Kd [16]: 0.021 µM; Kd [17]: 0.02 µM; Kd [18]: 0.05 µM; Kd [19]: 0.16 µM; Kd [20]: 0.024 µM; Kd [21]: 0.018 µM; Kd [22]: 0.033 µM |
| CN(C)CCN1CCN(c2nc(NCc3cccc(Cl)c3)c3cc(-c4ccn(C)c(=O)c4)ccc3n2)CC1 | 7.1 | 6.89 | – |
| Cc1noc(C)c1-c1ccc2nc(C(=O)NCc3cccnc3)nc(NCc3cccc(Cl)c3)c2c1 | 0.056 | 1.43 | – |

Source: ChEMBL document CHEMBL4261601, “Discovery and lead identification of quinazoline-based BRD4 inhibitors” (Bioorg Med Chem Lett, 2018)
